The test system of data set [1] is Mus musculus. As to the kind of experiment: Maximum tolerated dose (MTD) in mice bearing s.c. B-16 Melanomas. The class given is functional.
The subject of data set [2] is Mus musculus. As to the kind of experiment: Effect on in Vivo Growth of s.c. B-16 Melanomas in mice measured ad difference of average times for tumors to reach a volume of 500 mm**3 between treatment and control groups at dose of 35 mg/kg. The format is functional.
In data set [3] the test system is Mus musculus. The data set can be described thus: Effect on in Vivo Growth of s.c. B-16 Melanomas in mice measured ad difference of average times for tumors to reach a volume of 500 mm**3 between treatment and control groups at dose of 48 mg/kg. The class given is functional.
Data set [4] relates to Mus musculus. As to the kind of experiment: Effect on in Vivo Growth of s.c. B-16 Melanomas in mice measured ad difference of average times for tumors to reach a volume of 500 mm**3 between treatment and control groups at dose of 60 mg/kg. The format is functional.
The test system of data set [5] is Mus musculus. The data set can be described thus: Effect on in Vivo Growth of s.c. B-16 Melanomas in mice measured ad difference of average times for tumors to reach a volume of 500 mm**3 between treatment and control groups at dose of 75 mg/kg. The class given is functional.
Data set [6] relates to Mus musculus. The data set can be described thus: Effect on in Vivo Growth of s.c. B-16 Melanomas in mice measured ad difference of average times for tumors to reach a volume of 500 mm**3 between treatment and control groups at dose of 41 mg/kg. The class given is functional.
Data set [7] can be described thus: Aqueous solubility was measured. The format is physicochemical. Summed up: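 Conjugate dissolved in aqueous Na₂HPO₄ (0.1 M, pH 7.4) at 37 °C; solubility expressed as mg of conjugate per mL.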
For data set [8], the species on record is Mus musculus. As to the kind of experiment: Maximum tolerated dose (MTD) in mice. The format is functional.
Data set [9] relates to Mus musculus. As to the kind of experiment: Effect on in Vivo Growth of s.c. HT-29 […] in mice measured ad difference of average times for tumors to reach a volume of 500 mm**3 between treatment and control groups at dose of 24 mg/kg. The class given is functional. Summed up:
(§1)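 Athymic nude mice bearing human HT-29 colon or NCI-H460 lung carcinoma cells were given a single bolus ip injection, dosed as mg CPT equivalent/kg. Endpoint was TGD in days, the difference in mean time to reach 500 mm³ tumor volume between treated and control groups. Student's t-test vs vehicle.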

For data set [10], the system named is Mus musculus. As to the kind of experiment: Effect on in Vivo Growth of s.c. HT-29 […] in mice measured ad difference of average times for tumors to reach a volume of 500 mm**3 between treatment and control groups at dose of 28 mg/kg. The class given is functional. Summed up:
as §1

Data set [11] deals with Mus musculus. As to the kind of experiment: Effect on in Vivo Growth of s.c. HT-29 […] in mice measured ad difference of average times for tumors to reach a volume of 500 mm**3 between treatment and control groups at dose of 20 mg/kg. The format is functional. Summed up:
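Athymic nude mice bearing human HT-29 colon carcinoma cells got a single bolus ip injection of conjugate, dosed in mg CPT equivalent/kg. Tumor growth delay (days) is the difference in average time for tumors to reach 500 mm³ between treated and control groups. Significance was tested by Student's t-test against vehicle.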

In brackets after ≈: the same amount, converted by molar mass.

Turning to `CC[C@@]1(OC(=O)CCCOC(=O)CC[C@H](N)C(=O)O)C(=O)OCc2c1cc1n(c2=O)Cc2cc3ccccc3nc2-1`, the MTD with Mus musculus [1] is ~35 (mg of CPT) kg-1. For the same compound, in the data set on Mus musculus [2], the TGD is 3 days.
As for `CC[C@@]1(OC(=O)CNC(=O)CC[C@H](N)C(=O)O)C(=O)OCc2c1cc1n(c2=O)Cc2cc3ccccc3nc2-1`, in the data set on Mus musculus [1], the MTD is ~40 (mg of CPT) kg-1. Moreover, the TGD in the data set with Mus musculus [2] was determined as 2 days.
Regarding `CC[C@@]1(OC(=O)CC[C@H](N)C(=O)O)C(=O)OCc2c1cc1n(c2=O)Cc2cc3ccccc3nc2-1`, the MTD entry with Mus musculus [1] is on record as “>=48 (mg of CPT) kg-1”. Besides, the TGD in the data set on Mus musculus [3] was determined as 4 days.
Turning to `CC[C@@]1(OC(=O)CCCNC(=O)CC[C@H](N)C(=O)O)C(=O)OCc2c1cc1n(c2=O)Cc2cc3ccccc3nc2-1`, the MTD entry in the data set with Mus musculus [1] was “>=60 (mg of CPT) kg-1”. Moreover, the TGD with Mus musculus [4] was determined as 1 days.
Take `CC[C@@]1(OC(=O)COC(=O)CC[C@H](N)C(=O)O)C(=O)OCc2c1cc1n(c2=O)Cc2cc3ccccc3nc2-1`: in the data set with Mus musculus [1], the MTD entry is on record as “>=75 (mg of CPT) kg-1”. In the data set with Mus musculus [5], this compound showed a TGD of 4 days.
Regarding `CC[C@@]1(OC(=O)CCC(NC(=O)CC[C@H](N)C(=O)O)C(=O)O)C(=O)OCc2c1cc1n(c2=O)Cc2cc3ccccc3nc2-1` (stereo not given in full), the MTD result in the data set with Mus musculus [1] is given as “>=41 (mg of CPT) kg-1”. Besides, in the data set on Mus musculus [6], the TGD was determined as 1 days.
Consider `CC[C@@]1(OC(=O)CNC(=O)CNC(=O)CNC(=O)CC[C@H](N)C(=O)O)C(=O)OCc2c1cc1n(c2=O)Cc2cc3ccccc3nc2-1`, for which the concentration in solution in data set [7] (solubility) came to 33 mg/mL (≈ 50.9 mM). The MTD in the data set filed under Mus musculus [8] is <34 (mg of CPT) kg-1. For the same compound, the TGD with Mus musculus [9] is 7 days.
For the compound `CC[C@@]1(OC(=O)CNC(=O)CNC(=O)CC[C@H](N)C(=O)O)C(=O)OCc2c1cc1n(c2=O)Cc2cc3ccccc3nc2-1`, the concentration in solution in data set [7] (solubility) came to 34 mg/mL (≈ 57.5 mM). Moreover, the MTD result in the data set listed under Mus musculus [8] is reported as “>=28 (mg of CPT) kg-1”. For the same compound, in the data set with Mus musculus [10], the TGD came out at 4 days.
As to `CC[C@@]1(O)C(=O)OCc2c1cc1n(c2=O)Cc2cc3ccccc3nc2-1` [CAMPTOTHECIN], in the data set listed under Mus musculus [8], the MTD is listed as ~20 (mg of CPT) kg-1. In addition, the TGD with Mus musculus [11] was determined as 17 days.

Values taken from ChEMBL document CHEMBL1145017, “Synthesis and in vivo antitumor activity of poly(l-glutamic acid) conjugates of 20S-camptothecin” (J Med Chem, 2003).
